Reference: ChEMBL document CHEMBL2203084, “Halogenated pentamethine cyanine dyes exhibiting high fidelity for G-quadruplex DNA” (Bioorg Med Chem, 2012)
The source made the active and inactive calls. No cut-off for these calls is given here.

Legend:
Format in all cases: nucleic-acid assay
Nucleic Acid [1] = assay: Binding affinity to Tel22 G-quadruplex DNA at 2:1 compound to DNA ratio by UV-spectrometer
In short: (§1)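 UV thermal denaturation in 1 cm quartz cuvettes; DNA at 2–3 µM single strand in HEPES buffer (50 mM KCl). Compound:DNA ratios 0:1 to 6:1. Absorbance followed versus temperature at 295 nm for Tel22 and 260 nm for the AATT hairpin duplex. ΔTm is the average of two independent trials, reproducible within 0.5 °C.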

Nucleic Acid [2] = assay: Binding affinity to Tel22 G-quadruplex DNA by two site-mode surface plasmon resonance analysis
In short: (§2)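 SPR: 5′-biotinylated DNA captured on a streptavidin chip (350–400 RU), with a blank reference cell. Ligand series from 1 nM to 1 µM injected at 25 µL/min for 5 min to steady state, then 5 min dissociation. Surface regenerated with 10 mM glycine pH 2.5. Steady-state RU was converted using predicted RUmax. Values are the mean of two experiments.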

Nucleic Acid [3] = assay: Binding affinity to duplex DNA by two site-mode surface plasmon resonance analysis; in short: as §2
Nucleic Acid [4] = assay: Binding affinity to duplex DNA at 6:1 compound to DNA ratio by UV-spectrometer; in short: as §1
Nucleic Acid [5] = assay: Binding affinity to Tel22 G-quadruplex DNA at 4:1 compound to DNA ratio by UV-spectrometer; in short: as §1
Nucleic Acid [6] = assay: Binding affinity to Tel22 G-quadruplex DNA at 6:1 compound to DNA ratio by UV-spectrometer; in short: as §1
Nucleic Acid [7] = assay: Binding affinity to c-myc quadruplex DNA by two site-mode surface plasmon resonance analysis; in short: as §2
Nucleic Acid [8] = assay: Binding affinity to duplex DNA by isothermal titration calorimetry
In short: (§3)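 ITC: ligand at 200 µM in Tris/K+ buffer injected into DNA at 20 µM in the same buffer, every 300 s, 29 injections. Heats of dilution were measured by injection into buffer and subtracted. The first injection was discarded. ΔH was from a single-site fit of heat per mole against molar ratio.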

Nucleic Acid [9] = assay: Binding affinity to Tel22 G-quadruplex DNA at 3:1 compound to DNA ratio by circular dichroism analysis
In short: (§4)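 CD spectra were recorded at 25 °C in 50 mM KCl with 4 µM single-strand quadruplex, 1 cm quartz cuvette, scan 50 nm/min, response 1 s. Ligand was titrated at increasing ligand:quadruplex ratios, and induced CD in the ligand absorbance region was assessed qualitatively.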

Nucleic Acid [10] = assay: Binding affinity to c-myc quadruplex DNA by circular dichroism analysis; in short: as §4
Nucleic Acid [11] = assay: Binding affinity to c-myc quadruplex DNA by mass spectrometry
In short: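 ESI-MS: c-myc DNA dialyzed against 50 mM ammonium acetate pH 7.2. Samples of 25–30 µM DNA with ligand at 0:1 to 4:1 molar ratios, infused directly at 5 µL/min. Capillary 2200 V, cone 30 V, desolvation 70 °C, source 100 °C. Spectra were collected for 10 min, with the last 2 min analyzed.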

Nucleic Acid [12] = assay: Binding affinity to Tel22 G-quadruplex DNA by isothermal titration calorimetry; in short: as §3
Nucleic Acid [13] = assay: Binding affinity to c-myc quadruplex DNA by isothermal titration calorimetry; in short: as §3

Compound | ΔTm (Nucleic Acid [1]) [°C] | Kb (Nucleic Acid [2]) | Activity (Nucleic Acid [3]) | ΔTm (Nucleic Acid [4]) [°C] | ΔTm (Nucleic Acid [5]) [°C] | ΔTm (Nucleic Acid [6]) [°C] | Kb (Nucleic Acid [7]) | Activity (Nucleic Acid [8]) | Activity (Nucleic Acid [9]) | Activity (Nucleic Acid [10]) | Activity (Nucleic Acid [11]) | Activity (Nucleic Acid [12]) | Activity (Nucleic Acid [13])
CC1(C)C(/C=C/C(Cl)=C/C=C2/N(CCC[N+](C)(C)C)c3ccc(Cl)cc3C2(C)C)=[N+](CCC[N+](C)(C)C)c2ccc(Cl)cc21 | 7 | 0.08 ×10⁶ /M | inactive | 2.3 | 15 | 19 | 0.23 ×10⁶ /M | – | – | – | – | – | –
CC1(C)C(/C=C/C=C/C=C2/N(CCC[N+](C)(C)C)c3ccc(Cl)cc3C2(C)C)=[N+](CCC[N+](C)(C)C)c2ccc(Cl)cc21 | 3.1 | inactive | inactive | 0.5 | 8.9 | 13.2 | inactive | – | – | – | – | – | –
CC1(C)C(/C=C/C(Br)=C/C=C2/N(CCC[N+](C)(C)C)c3ccc(Cl)cc3C2(C)C)=[N+](CCC[N+](C)(C)C)c2ccc(Cl)cc21 | 8 | 0.13 ×10⁶ /M | inactive | 1.8 | 17 | 20 | 0.25 ×10⁶ /M | – | – | – | – | – | –
CC1(C)C(/C=C/C(Br)=C/C=C2/N(CCC[N+](C)(C)C)c3ccc(Br)cc3C2(C)C)=[N+](CCC[N+](C)(C)C)c2ccc(Br)cc21 | 8 | 0.06 ×10⁶ /M | inactive | 1.2 | 16.2 | 20.3 | 2 ×10⁶ /M | inactive | Active | Active | – | – | –
CC1(C)C(/C=C/C=C/C=C2/N(CCC[N+](C)(C)C)c3ccc(Br)cc3C2(C)C)=[N+](CCC[N+](C)(C)C)c2ccc(Br)cc21 | 2.5 | 0.59 ×10⁶ /M | inactive | 1.1 | 15.6 | – | 3.6 ×10⁶ /M | inactive | Active | Active | – | – | –
CC1(C)C(/C=C/C(Cl)=C/C=C2/N(CCC[N+](C)(C)C)c3ccc(Br)cc3C2(C)C)=[N+](CCC[N+](C)(C)C)c2ccc(Br)cc21 | 9 | 0.05 ×10⁶ /M | inactive | 2.5 | 16 | 21 | 0.2 ×10⁶ /M | – | – | – | – | – | –
CC1(C)C(/C=C/C=C/C=C2/N(CCC[N+](C)(C)C)c3ccccc3C2(C)C)=[N+](CCC[N+](C)(C)C)c2ccccc21 | 2.1 | 0.17 ×10⁶ /M | inactive | 0 | 4.6 | 8.7 | 0.07 ×10⁶ /M | – | Active | Active | Active | – | –
CC1(C)C(/C=C/C(Cl)=C/C=C2/N(CCC[N+](C)(C)C)c3ccccc3C2(C)C)=[N+](CCC[N+](C)(C)C)c2ccccc21 | 4.6 | 0.08 ×10⁶ /M | inactive | 2.8 | 12.2 | 13.2 | 0.6 ×10⁶ /M | – | – | – | – | – | –
CC1(C)C(/C=C/C(Br)=C/C=C2/N(CCC[N+](C)(C)C)c3ccccc3C2(C)C)=[N+](CCC[N+](C)(C)C)c2ccccc21 | 4.6 | 0.74 ×10⁶ /M | inactive | 0.1 | 11.6 | 15.6 | 0.07 ×10⁶ /M | inactive | – | – | Active | Active | Active
